Reference: ChEMBL document CHEMBL1629622, “Isolation of VanB-type Enterococcus faecalis strains from nosocomial infections: first report of the isolation and identification of the pheromone-responsive plasmids pMG2200, Encoding VanB-type vancomycin resistance and a Bac41-type bacteriocin, and pMG2201, encoding erythromycin resistance and …” (2009)
Values after ≈ are worked out from the molar mass of the structure shown. Active and inactive are the calls of the source. No cut-off for these calls is given here. Residues, ends and D or L forms follow the SMILES beside them.

How the values were obtained:
[1] = tested on: Enterococcus faecalis; test: Antimicrobial activity against Enterococcus faecalis NKH1 harboring pMG2200-like plasmid after 24 hrs by agar dilution method; type: functional
In short: (§1)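 Agar dilution MICs on clinical E. faecalis isolates. Overnight Mueller-Hinton broth culture diluted 100-fold; ~5 × 10^5 cells inoculated onto Mueller-Hinton medium holding a concentration series of each drug. Incubated at 37°C and read at 24 h. Testing and interpretation follow CLSI (NCCLS) standards, with E. faecium ATCC 9790 as control strain.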

[2] = tested on: Enterococcus faecalis; test: Antimicrobial activity against Enterococcus faecalis NKH2 harboring pMG2200-like and pMG2201-like plasmids after 24 hrs by agar dilution method; type: functional; in short: as §1
[3] = tested on: Enterococcus faecalis; test: Antimicrobial activity against Enterococcus faecalis NKH3 harboring pMG2200-like and pMG2201-like plasmids after 24 hrs by agar dilution method; type: functional; in short: as §1
[4] = tested on: Enterococcus faecalis; test: Antimicrobial activity against Enterococcus faecalis NKH4 harboring pMG2200-like and pMG2201-like plasmids after 24 hrs by agar dilution method; type: functional; in short: as §1
[5] = tested on: Enterococcus faecalis; test: Antimicrobial activity against Enterococcus faecalis NKH5 harboring pMG2200-like plasmid after 24 hrs by agar dilution method; type: functional; in short: as §1
[6] = tested on: Enterococcus faecalis; test: Antimicrobial activity against Enterococcus faecalis NKH6 harboring pMG2200-like and pMG2201-like plasmids after 24 hrs by agar dilution method; type: functional; in short: as §1
[7] = tested on: Enterococcus faecalis; test: Antimicrobial activity against Enterococcus faecalis NKH7 harboring pMG2200-like plasmid after 24 hrs by agar dilution method; type: functional; in short: as §1
[8] = tested on: Enterococcus faecalis; test: Antimicrobial activity against Enterococcus faecalis NKH8 harboring pMG2200-like and pMG2201-like plasmids after 24 hrs by agar dilution method; type: functional; in short: as §1
[9] = tested on: Enterococcus faecalis; test: Antimicrobial activity against Enterococcus faecalis NKH9 harboring pMG2200-like and pMG2201-like plasmids after 24 hrs by agar dilution method; type: functional; in short: as §1
[10] = tested on: Enterococcus faecalis; test: Antimicrobial activity against Enterococcus faecalis NKH10 harboring pMG2200-like and pMG2201-like plasmids after 24 hrs by agar dilution method; type: functional; in short: as §1
[11] = tested on: Enterococcus faecalis; test: Antimicrobial activity against Enterococcus faecalis NKH11 harboring pMG2200-like plasmid after 24 hrs by agar dilution method; type: functional; in short: as §1
[12] = tested on: Enterococcus faecalis; test: Antimicrobial activity against Enterococcus faecalis NKH12 harboring pMG2200-like and pMG2201-like plasmids after 24 hrs by agar dilution method; type: functional; in short: as §1
[13] = tested on: Enterococcus faecalis; test: Antimicrobial activity against Enterococcus faecalis NKH13 harboring pMG2200-like and pMG2201-like plasmids after 24 hrs by agar dilution method; type: functional; in short: as §1
[14] = tested on: Enterococcus faecalis; test: Antimicrobial activity against Enterococcus faecalis NKH14 harboring pMG2200-like and pMG2201-like plasmids after 24 hrs by agar dilution method; type: functional; in short: as §1
[15] = tested on: Enterococcus faecalis; test: Antimicrobial activity against Enterococcus faecalis NKH15 harboring pMG2200-like and pMG2201-like plasmids after 24 hrs by agar dilution method; type: functional; in short: as §1
[16] = tested on: Enterococcus faecalis; test: Antimicrobial activity against Enterococcus faecalis NKH16 harboring pMG2200-like plasmid after 24 hrs by agar dilution method; type: functional; in short: as §1
[17] = tested on: Enterococcus faecalis; test: Antimicrobial activity against Enterococcus faecalis NKH17 harboring pMG2200-like plasmid after 24 hrs by agar dilution method; type: functional; in short: as §1
[18] = tested on: Enterococcus faecalis; test: Antimicrobial activity against Enterococcus faecalis NKH18 harboring pMG2200-like and pMG2201-like plasmids after 24 hrs by agar dilution method; type: functional; in short: as §1
[19] = tested on: Enterococcus faecalis; test: Induction of transfer of plasmid pAM714 in Enterococcus faecalis JH2SS at 100 ng/ml; type: functional, organism-based
In short: (§2)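 Donor E. faecalis JH2SS carrying pMG2200 and pAM714 was exposed for 2 h to a synthetic pheromone (cCF10 or cAD1, 100 ng/ml) to induce aggregation-mating. A short 10-min mating with recipient FA2-2 followed. Transfer frequency was scored as transconjugants per donor cell at the end of mating.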

[20] = tested on: Enterococcus faecalis; test: Induction of transfer of plasmid pMG2200 in Enterococcus faecalis JH2SS at 100 ng/ml; type: functional, organism-based; in short: as §2
[21] = tested on: Enterococcus faecalis; test: Induction of aggregation of Enterococcus faecalis JH2SS harboring pMG2200 at 100 ng/ml; type: functional, organism-based
In short: (§3)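 Donor E. faecalis JH2SS carrying the plasmid, exposed 2 h to synthetic pheromone (cAD1, cPD1, cCF10, cOB1 or cAM373 at 100 ng/ml) or to FA2-2 culture filtrate. Aggregation (clumping) of cells scored visually afterwards. A short 10-min mating with FA2-2 followed induction.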

[22] = tested on: Enterococcus faecalis; test: Induction of aggregation of Enterococcus faecalis JH2SS harboring pMG2201 at 100 ng/ml; type: functional, organism-based; in short: as §3

Row | Molecule | MIC ([1]; NKH1, 24 h) [µg/mL] | MIC ([2]; NKH2, 24 h) [µg/mL] | MIC ([3]; NKH3, 24 h) [µg/mL] | MIC ([4]; NKH4, 24 h) [µg/mL] | MIC ([5]; NKH5, 24 h) [µg/mL] | MIC ([6]; NKH6, 24 h) [µg/mL] | MIC ([7]; NKH7, 24 h) [µg/mL] | MIC ([8]; NKH8, 24 h) [µg/mL] | MIC ([9]; NKH9, 24 h) [µg/mL] | MIC ([10]; NKH10, 24 h) [µg/mL] | MIC ([11]; NKH11, 24 h) [µg/mL] | MIC ([12]; NKH12, 24 h) [µg/mL] | MIC ([13]; NKH13, 24 h) [µg/mL] | MIC ([14]; NKH14, 24 h) [µg/mL] | MIC ([15]; NKH15, 24 h) [µg/mL] | MIC ([16]; NKH16, 24 h) [µg/mL] | MIC ([17]; NKH17, 24 h) [µg/mL] | MIC ([18]; NKH18, 24 h) [µg/mL] | other results
1 | CN(C)[C@@H]1C(O)=C(C(N)=O)C(=O)[C@@]2(O)C(O)=C3C(=O)c4c(O)cccc4[C@@](C)(O)[C@H]3C[C@@H]12 [TETRACYCLINE] | 64 (≈ 144 µM) | 64 (≈ 144 µM) | 32 (≈ 72 µM) | 32 (≈ 72 µM) | 64 (≈ 144 µM) | 64 (≈ 144 µM) | 64 (≈ 144 µM) | 64 (≈ 144 µM) | 64 (≈ 144 µM) | 64 (≈ 144 µM) | 64 (≈ 144 µM) | 64 (≈ 144 µM) | 64 (≈ 144 µM) | 64 (≈ 144 µM) | 32 (≈ 72 µM) | 32 (≈ 72 µM) | 32 (≈ 72 µM) | 32 (≈ 72 µM) | 
2 | GENTAMICIN |  |  |  |  |  |  |  |  |  |  |  |  |  |  |  |  |  |  | MIC [1]: > 1020 µg/mL; MIC [2]: > 1020 µg/mL; MIC [3]: > 1020 µg/mL; MIC [4]: > 1020 µg/mL; MIC [5]: > 1020 µg/mL; MIC [6]: > 1020 µg/mL; MIC [7]: > 1020 µg/mL; MIC [8]: > 1020 µg/mL; MIC [9]: 1020 µg/mL; MIC [10]: > 1020 µg/mL; MIC [11]: > 1020 µg/mL; MIC [12]: > 1020 µg/mL; MIC [13]: > 1020 µg/mL; MIC [14]: > 1020 µg/mL; MIC [15]: > 1020 µg/mL; MIC [16]: > 1020 µg/mL; MIC [17]: > 1020 µg/mL; MIC [18]: > 1020 µg/mL
3 | CN[C@@H]1[C@H](O[C@H]2[C@H](O[C@H]3[C@H](O)[C@@H](O)[C@H](N=C(N)N)[C@@H](O)[C@@H]3N=C(N)N)O[C@@H](C)[C@]2(O)C=O)O[C@@H](CO)[C@H](O)[C@H]1O [STREPTOMYCIN] | 32 (≈ 55 µM) | 32 (≈ 55 µM) | 32 (≈ 55 µM) | 32 (≈ 55 µM) | 32 (≈ 55 µM) | 32 (≈ 55 µM) | 32 (≈ 55 µM) | 32 (≈ 55 µM) | 32 (≈ 55 µM) | 32 (≈ 55 µM) | 32 (≈ 55 µM) | 32 (≈ 55 µM) | 32 (≈ 55 µM) | 32 (≈ 55 µM) | 32 (≈ 55 µM) | 32 (≈ 55 µM) | 32 (≈ 55 µM) | 32 (≈ 55 µM) | 
4 | NC[C@H]1O[C@H](O[C@H]2[C@H](O)[C@@H](O[C@H]3O[C@H](CO)[C@@H](O)[C@H](N)[C@H]3O)[C@H](N)C[C@@H]2N)[C@H](O)[C@@H](O)[C@@H]1O [KANAMYCIN] | > 1020 | > 1020 | > 1020 | > 1020 | > 1020 | > 1020 | > 1020 | > 1020 | > 1020 | > 1020 | > 1020 | > 1020 | > 1020 | > 1020 | > 1020 | > 1020 | > 1020 | > 1020 | 
5 | CC(C)C[C@H](NC(=O)[C@H](CO)NC(=O)[C@H](Cc1ccccc1)NC(=O)[C@@H](N)CC(C)C)C(=O)N[C@H](C(=O)N[C@@H](CC(C)C)C(=O)N[C@@H](C)C(=O)NCC(=O)O)C(C)C (H-LFSLVLAG-OH) |  |  |  |  |  |  |  |  |  |  |  |  |  |  |  |  |  |  | Activity [19]: Active; Activity [20]: inactive; Activity [21]: inactive; Activity [22]: Active
6 | CC1(C)S[C@@H]2[C@H](NC(=O)[C@H](N)c3ccccc3)C(=O)N2[C@H]1C(=O)O [AMPICILLIN] | 4 (≈ 11.4 µM) | 4 (≈ 11.4 µM) | 4 (≈ 11.4 µM) | 4 (≈ 11.4 µM) | 4 (≈ 11.4 µM) | 4 (≈ 11.4 µM) |  |  |  | 4 (≈ 11.4 µM) | 4 (≈ 11.4 µM) | 4 (≈ 11.4 µM) |  |  | 4 (≈ 11.4 µM) |  |  |  | 
7 | CC(C)C[C@H](NC(=O)[C@@H](NC(=O)[C@@H](NC(=O)[C@@H](N)CC(C)C)C(C)C)[C@@H](C)O)C(=O)N[C@H](C(=O)N[C@@H](Cc1ccccc1)C(=O)N[C@H](C(=O)O)C(C)C)C(C)C (H-LVTLVFV-OH) |  |  |  |  |  |  |  |  |  |  |  |  |  |  |  |  |  |  | Activity [19]: inactive; Activity [20]: Active; Activity [21]: Active; Activity [22]: inactive
